Data: ChEMBL document CHEMBL3525985, “Regiospecificity and stereospecificity of human UDP-glucuronosyltransferases in the glucuronidation of estriol, 16-epiestriol, 17-epiestriol, and 13-epiestradiol” (Drug Metab Dispos, 2013)

Columns and labels:
Type in all cases: ADME
[1] = molecular target: T1, UDP-glucuronosyltransferase 2B4 (Homo sapiens, UniProt P06133); experiment: Drug metabolism assessed as recombinant human C-terminal His-tagged UGT2B4-mediated 13-epiestradiol-17-glucuronide formation at 200 uM after 15 to 60 mins by HPLC analysis in presence of UDPGA; settings: recombinant enzyme
T1 sequence (P06133 whole entry): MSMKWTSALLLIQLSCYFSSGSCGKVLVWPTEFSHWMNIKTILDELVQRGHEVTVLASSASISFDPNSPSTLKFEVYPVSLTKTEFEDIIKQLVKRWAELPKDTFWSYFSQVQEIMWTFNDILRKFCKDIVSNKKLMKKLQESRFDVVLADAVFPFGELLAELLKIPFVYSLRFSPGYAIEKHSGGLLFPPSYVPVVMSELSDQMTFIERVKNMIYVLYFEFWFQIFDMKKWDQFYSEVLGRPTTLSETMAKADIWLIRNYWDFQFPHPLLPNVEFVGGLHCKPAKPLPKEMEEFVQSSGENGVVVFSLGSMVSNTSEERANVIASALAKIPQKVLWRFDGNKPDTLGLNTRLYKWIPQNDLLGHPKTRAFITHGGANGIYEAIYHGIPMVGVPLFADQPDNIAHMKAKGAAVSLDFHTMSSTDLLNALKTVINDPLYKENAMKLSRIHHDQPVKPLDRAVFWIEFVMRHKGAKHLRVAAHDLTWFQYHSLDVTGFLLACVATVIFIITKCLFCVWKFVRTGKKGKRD
Outline: (§1)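 Screening at a single substrate concentration of 200 μM, in triplicate. The reaction used 5 or 50 µg of UGT-enriched insect cell membranes in 50 mM phosphate pH 7.4 with 10 mM MgCl₂ and 5 mM UDPGA, 10% final DMSO. Incubation was 15–60 min at 37°C. Perchloric acid stopped the reaction and supernatants were analysed by HPLC. Controls lacked UDPGA. Rates were normalized to relative UGT expression level.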

[2] = molecular target: UDP-glucuronosyltransferase 1A7 (Homo sapiens, UniProt Q9HAW7); experiment: Drug metabolism assessed as recombinant human C-terminal His-tagged UGT1A7-mediated 16-epiestriol-3-glucuronide formation after 15 to 60 mins by Michaelis-Menten equation analysis in presence of UDPGA; settings: recombinant enzyme
UDP-glucuronosyltransferase 1A7, sequence (Q9HAW7 whole entry): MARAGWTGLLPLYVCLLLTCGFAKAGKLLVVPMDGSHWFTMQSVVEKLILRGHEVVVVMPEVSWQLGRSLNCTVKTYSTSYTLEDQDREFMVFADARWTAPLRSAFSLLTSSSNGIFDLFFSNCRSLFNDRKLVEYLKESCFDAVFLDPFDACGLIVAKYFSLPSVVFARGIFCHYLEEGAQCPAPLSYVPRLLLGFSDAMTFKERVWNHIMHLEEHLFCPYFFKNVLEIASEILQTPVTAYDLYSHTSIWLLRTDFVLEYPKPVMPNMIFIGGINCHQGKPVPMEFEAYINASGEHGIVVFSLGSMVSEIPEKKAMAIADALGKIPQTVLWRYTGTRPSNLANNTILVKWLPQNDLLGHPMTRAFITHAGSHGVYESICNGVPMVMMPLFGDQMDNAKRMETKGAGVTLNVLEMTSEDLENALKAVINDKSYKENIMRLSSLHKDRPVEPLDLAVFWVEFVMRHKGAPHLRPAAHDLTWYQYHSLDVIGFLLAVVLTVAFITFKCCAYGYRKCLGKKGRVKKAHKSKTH

[3] = molecular target: T2, UDP-glucuronosyltransferase 1A1 (Homo sapiens, UniProt P22309); experiment: Drug metabolism assessed as recombinant human C-terminal His-tagged UGT1A1-mediated 16-epiestriol-3-glucuronide formation after 15 to 60 mins by Michaelis-Menten equation analysis in presence of UDPGA; settings: recombinant enzyme
T2 sequence (P22309 whole entry): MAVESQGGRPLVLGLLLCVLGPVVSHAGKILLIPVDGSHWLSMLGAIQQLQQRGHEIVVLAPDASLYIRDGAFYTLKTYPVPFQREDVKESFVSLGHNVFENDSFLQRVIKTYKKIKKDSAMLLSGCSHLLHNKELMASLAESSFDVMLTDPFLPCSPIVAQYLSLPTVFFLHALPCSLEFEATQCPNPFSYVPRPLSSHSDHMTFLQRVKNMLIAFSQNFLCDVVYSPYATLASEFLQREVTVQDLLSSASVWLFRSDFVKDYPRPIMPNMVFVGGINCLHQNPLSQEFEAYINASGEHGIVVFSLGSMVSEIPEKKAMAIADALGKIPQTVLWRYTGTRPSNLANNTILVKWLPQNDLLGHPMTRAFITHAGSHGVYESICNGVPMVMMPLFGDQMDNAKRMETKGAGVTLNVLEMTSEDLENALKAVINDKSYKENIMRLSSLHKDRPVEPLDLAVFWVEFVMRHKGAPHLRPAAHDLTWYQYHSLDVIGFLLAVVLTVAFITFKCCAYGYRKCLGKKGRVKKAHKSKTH

[4] = molecular target: T3, UDP-glucuronosyltransferase 2B15 (Homo sapiens, UniProt P54855); experiment: Drug metabolism assessed as recombinant human C-terminal […]-mediated 16-epiestriol-3-glucuronide formation after 15 to 60 mins by Michaelis-Menten equation analysis in presence of UDPGA; settings: recombinant enzyme
T3 sequence (P54855 whole entry): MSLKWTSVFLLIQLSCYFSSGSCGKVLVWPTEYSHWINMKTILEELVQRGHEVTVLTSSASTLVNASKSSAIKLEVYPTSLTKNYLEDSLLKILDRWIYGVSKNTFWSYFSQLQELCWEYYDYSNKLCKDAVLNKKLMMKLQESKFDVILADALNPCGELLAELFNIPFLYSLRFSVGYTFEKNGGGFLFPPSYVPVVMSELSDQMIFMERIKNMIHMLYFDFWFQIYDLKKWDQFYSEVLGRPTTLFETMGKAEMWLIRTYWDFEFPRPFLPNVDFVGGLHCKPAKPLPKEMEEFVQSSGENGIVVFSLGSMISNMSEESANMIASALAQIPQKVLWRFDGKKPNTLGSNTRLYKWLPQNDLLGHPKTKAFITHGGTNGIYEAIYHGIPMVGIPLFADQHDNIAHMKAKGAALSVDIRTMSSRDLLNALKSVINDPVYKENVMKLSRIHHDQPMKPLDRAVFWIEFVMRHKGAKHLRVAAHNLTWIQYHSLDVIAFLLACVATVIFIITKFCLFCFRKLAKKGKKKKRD

[5] = molecular target: T4, UDP-glucuronosyltransferase 1A4 (Homo sapiens, UniProt P22310); experiment: Drug metabolism assessed as recombinant human C-terminal His-tagged UGT1A4-mediated 17-epiestriol-16-glucuronide formation at 200 uM after 15 to 60 mins by HPLC analysis in presence of UDPGA; settings: recombinant enzyme; outline: as §1
T4 sequence (P22310 whole entry): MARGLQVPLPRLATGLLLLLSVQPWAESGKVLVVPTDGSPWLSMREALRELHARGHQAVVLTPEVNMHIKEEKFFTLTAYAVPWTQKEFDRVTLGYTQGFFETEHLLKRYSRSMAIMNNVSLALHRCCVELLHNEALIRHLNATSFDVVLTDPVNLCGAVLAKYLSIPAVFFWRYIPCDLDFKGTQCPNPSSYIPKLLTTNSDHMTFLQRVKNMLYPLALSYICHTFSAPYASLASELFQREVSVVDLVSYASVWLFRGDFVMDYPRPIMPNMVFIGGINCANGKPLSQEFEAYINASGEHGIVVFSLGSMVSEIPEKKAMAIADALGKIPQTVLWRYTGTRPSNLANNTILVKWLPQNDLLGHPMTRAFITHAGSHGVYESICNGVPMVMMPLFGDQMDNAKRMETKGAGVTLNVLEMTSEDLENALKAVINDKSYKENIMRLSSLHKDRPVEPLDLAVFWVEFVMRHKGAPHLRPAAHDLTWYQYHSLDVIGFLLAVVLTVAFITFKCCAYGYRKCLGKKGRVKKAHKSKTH

[6] = Drug metabolism in human intestine microsomes assessed as 17-epiestriol-17-glucuronide formation after 15 to 60 mins by Michaelis-Menten equation analysis in presence of UDPGA
Outline: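 Pooled human intestine microsomes (6 donors), 0.5 or 10 µg, with alamethicin at 5% of total protein. Incubated with 50 mM phosphate pH 7.4, 10 mM MgCl₂, 5 mM UDPGA and 10% DMSO for 15–60 min at 37°C. Each glucuronide regioisomer quantified by HPLC, in triplicate, with substrate consumption at or below 10%.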

With `C[C@@]12CC[C@@H]3c4ccc(O)cc4CC[C@H]3[C@@H]1CC[C@@H]2O` the Drug metabolism [1] was “metabolite_detected”.

`C[C@]12CC[C@@H]3c4ccc(O)cc4CC[C@H]3[C@@H]1C[C@H](O)[C@@H]2O` [EPIESTRIOL] showed a Drug metabolism [2] of 0.5 pmol/min/mg, a Drug metabolism [3] of 0.5 pmol/min/mg and a Drug metabolism [4] of 0.5 pmol/min/mg.

For `C[C@]12CC[C@@H]3c4ccc(O)cc4CC[C@H]3[C@@H]1C[C@@H](O)[C@H]2O`, the Drug metabolism [5] was “metabolite_detected”, the Km [6] was 1.3 µM and the Vmax [6] was 1633 pmol/min/mg.
